# Laboratory results as given in ChEMBL document CHEMBL1145117, “Structures and cytotoxic properties of trichoverroids and their macrolide analogues produced by saltwater culture of Myrothecium verrucaria” (J Med Chem, 2003).
# Key:
# [1] = tested on: A549; assay: In vitro antitumor activity against NSCL A549/ATCC tumor cell lines; type: functional, cell-based, Homo sapiens; conditions: Homo sapiens, A549
# [2] = tested on: A498; assay: In vitro antitumor activity against renal A498 tumor cell lines; type: functional, cell-based, Homo sapiens; conditions: Homo sapiens, A498
# [3] = tested on: MC-38; assay: Selectivity was evaluated against Murine tumor ZC38 colon adenocarcinoma cell lines- ZL1210 lymphocytic leukemia cell lines at a concentration of 550 ug/mL; type: functional, Mus musculus
# Method in brief: (§1)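 Disk diffusion soft agar colony formation assay with zone units read for murine L1210, C38 and CFU-GM (bone marrow) cells and for human H116, H125 and CEM cells. Selectivity is the zone-unit difference between the paired cell lines. A solid tumor minus leukemia or normal difference above 250 units counts as solid tumor selective.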
# [4] = tested on: CCRF-CEM; assay: In vitro antitumor activity against leukemia CCRF-CEM tumor cell lines; type: functional, cell-based, Homo sapiens; conditions: Homo sapiens, CCRF-CEM
# [5] = tested on: COLO 205; assay: In vitro antitumor activity against colon COLO 205 tumor cell lines; type: functional, cell-based, Homo sapiens; conditions: Homo sapiens, COLO 205
# [6] = tested on: MC-38; assay: Selectivity was evaluated against murine tumor ZC38 colon adenocarcinoma cell lines- ZCFU-GM normal bone marrow cell lines at a concentration of 550 ug/mL; type: functional, Mus musculus; method in brief: as §1
# [7] = tested on: NCI-H125; assay: Selectivity was evaluated against human ZH125 lung non small cell carcinoma cell lines-CEM lymphocytic leukemia cell lines at a concentration of 550 ug/mL; type: functional; method in brief: as §1
# [8] = tested on: HCT-15; assay: In vitro antitumor activity against colon HCT-15 tumor cell lines; type: functional, cell-based, Homo sapiens; conditions: Homo sapiens, HCT-15
# [9] = tested on: HCT-116; assay: In vitro antitumor activity against colon HCT116 tumor cell lines; type: functional, cell-based, Homo sapiens; conditions: Homo sapiens, HCT-116
# [10] = species on record: Homo sapiens; assay: Concentration giving 500 zone units against H116 colon tumor cell lines; type: functional
# Method in brief: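 Disk diffusion soft agar colony formation assay on human H116 colon tumor cells. Each sample was applied to a disk as 15 µL, and activity was read as zone units. The value is the sample concentration that gave 500 zone units.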
# [11] = Activity relative to compound 3 (set to 1.0) was evaluated against H116 colon tumor cell lines; type: functional, Homo sapiens
# Method in brief: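 Disk diffusion soft agar colony formation assay on human H116 colon tumor cells, with 15 µL of sample applied to a disk and zone units read. Relative activity = (dilution required for 500 zone units × 100)/(mg/mL), normalised to a reference compound set at 1.0.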
# [12] = Selectivity was evaluated against human ZH116 colon cell lines-CEM lymphocytic leukemia cell lines at a concentration of 550 ug/mL; type: functional; method in brief: as §1
# [13] = tested on: L1210; assay: Selectivity was evaluated murine tumor against ZL1210 lymphocytic leukemia cell lines- ZCFU-GM normal bone marrow cell lines at a concentration of 550 ug/mL; type: functional, Mus musculus; method in brief: as §1
# [14] = tested on: MDA-MB-435; assay: In vitro antitumor activity against breast MDA-MB-435 tumor cell lines; type: functional, cell-based, Homo sapiens; conditions: Homo sapiens, MDA-MB-435
# [15] = tested on: M14; assay: In vitro antitumor activity against melanoma M14 tumor cell lines; type: functional, cell-based, Homo sapiens; conditions: Homo sapiens, M14
# [16] = tested on: MOLT-4; assay: In vitro antitumor activity against leukemia MOLT-4 tumor cell lines; type: functional, cell-based, Homo sapiens; conditions: Homo sapiens, MOLT-4
# [17] = tested on: MCF7; assay: In vitro antitumor activity against breast MCF-7 tumor cell lines; type: functional, cell-based, Homo sapiens; conditions: Homo sapiens, MCF7
# [18] = tested on: NCI-H522; assay: In vitro antitumor activity against NSCL NCI-H522 tumor cell lines; type: functional, cell-based, Homo sapiens; conditions: Homo sapiens, NCI-H522
# [19] = tested on: NCI-H226; assay: In vitro antitumor activity against NSCL NCI-H226 tumor cell lines; type: functional, cell-based, Homo sapiens; conditions: Homo sapiens, NCI-H226
# [20] = tested on: RXF 393; assay: In vitro antitumor activity against renal RXF 393 tumor cell lines; type: functional, cell-based, Homo sapiens; conditions: Homo sapiens, RXF 393
# [21] = tested on: SK-MEL-2; assay: In vitro antitumor activity against melanoma SK-MEL-2 tumor cell lines; type: functional, cell-based, Homo sapiens; conditions: Homo sapiens, SK-MEL-2
# [22] = tested on: UACC-62; assay: In vitro antitumor activity against melanoma UACC-62 tumor cell lines; type: functional, cell-based, Homo sapiens; conditions: Homo sapiens, UACC-62
# [23] = tested on: HL-60; assay: In vitro antitumor activity against leukemia HL-60(TB) tumor cell lines; type: functional, cell-based, Homo sapiens; conditions: Homo sapiens, HL-60
# [24] = tested on: MDA-N; assay: In vitro antitumor activity against breast MDA-N tumor cell lines; type: functional, cell-based, Homo sapiens; conditions: Homo sapiens, MDA-N
# [25] = tested on: 786-0; assay: In vitro antitumor activity against renal 786-0 tumor cell lines; type: functional, cell-based, Homo sapiens; conditions: Homo sapiens
structure (smiles),measurement,setting,value
C/C1=C\C(=O)OC[C@]23CC[C@](C)(O)[C@H]4C[C@@]5(O)[C@H](O[C@H]42)[C@H](O)[C@@H](OC(=O)/C=C\C=C\[C@@H]2O[C@H](C1)O[C@H]2C)[C@]35C [Miophytocen C],IC50,[1],> 10 µM
same,IC50,[2],> 10 µM
same,Selectivity,[3],-350 zone unit
same,IC50,[4],> 10 µM
same,IC50,[5],> 10 µM
same,Selectivity,[6],-50 zone unit
same,Selectivity,[7],-50 zone unit
same,IC50,[8],> 10 µM
same,IC50,[9],> 10 µM
same,Concentration,[10],550 µg/mL
same,Relative activity,[11],1
same,Selectivity,[12],-50 zone unit
same,Selectivity,[13],300 zone unit
same,IC50,[14],> 10 µM
same,IC50,[15],> 10 µM
same,IC50,[16],> 10 µM
same,IC50,[17],> 10 µM
same,IC50,[18],> 10 µM
same,IC50,[19],> 10 µM
same,IC50,[20],> 10 µM
same,IC50,[21],> 10 µM
same,IC50,[22],> 10 µM
same,IC50,[23],> 10 µM
same,IC50,[24],> 10 µM
same,IC50,[25],> 10 µM
